This passage reports IC50 and pKa results from ChEMBL document CHEMBL1124756, “The discovery of potent nonpeptide angiotensin II receptor antagonists: a new class of potent antihypertensives” (J Med Chem, 1990).

Data set [1] has as its target T1, Angiotensin II receptor (Rattus norvegicus, UniProt P29089+P25095+P35351).
T1 sequence (P29089 whole entry): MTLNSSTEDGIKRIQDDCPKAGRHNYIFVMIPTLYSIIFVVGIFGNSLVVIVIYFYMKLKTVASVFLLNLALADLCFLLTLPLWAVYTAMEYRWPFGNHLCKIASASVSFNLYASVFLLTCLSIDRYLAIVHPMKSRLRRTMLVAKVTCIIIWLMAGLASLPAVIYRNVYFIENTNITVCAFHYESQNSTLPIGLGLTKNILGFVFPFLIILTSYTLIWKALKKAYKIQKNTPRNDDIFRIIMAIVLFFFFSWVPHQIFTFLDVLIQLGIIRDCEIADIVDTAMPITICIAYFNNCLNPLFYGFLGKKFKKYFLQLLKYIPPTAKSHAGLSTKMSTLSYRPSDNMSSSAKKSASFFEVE
T1 sequence (P25095 whole entry): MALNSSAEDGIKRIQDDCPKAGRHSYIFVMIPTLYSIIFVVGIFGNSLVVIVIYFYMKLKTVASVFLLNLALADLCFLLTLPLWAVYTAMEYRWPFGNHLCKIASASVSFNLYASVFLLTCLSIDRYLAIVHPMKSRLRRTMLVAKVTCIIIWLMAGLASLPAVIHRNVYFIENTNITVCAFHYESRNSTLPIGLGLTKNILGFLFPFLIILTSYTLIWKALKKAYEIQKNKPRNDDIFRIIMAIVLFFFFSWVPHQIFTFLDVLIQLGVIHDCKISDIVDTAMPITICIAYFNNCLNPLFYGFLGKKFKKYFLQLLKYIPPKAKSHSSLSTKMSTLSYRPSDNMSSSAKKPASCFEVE
T1 sequence (P35351 whole entry): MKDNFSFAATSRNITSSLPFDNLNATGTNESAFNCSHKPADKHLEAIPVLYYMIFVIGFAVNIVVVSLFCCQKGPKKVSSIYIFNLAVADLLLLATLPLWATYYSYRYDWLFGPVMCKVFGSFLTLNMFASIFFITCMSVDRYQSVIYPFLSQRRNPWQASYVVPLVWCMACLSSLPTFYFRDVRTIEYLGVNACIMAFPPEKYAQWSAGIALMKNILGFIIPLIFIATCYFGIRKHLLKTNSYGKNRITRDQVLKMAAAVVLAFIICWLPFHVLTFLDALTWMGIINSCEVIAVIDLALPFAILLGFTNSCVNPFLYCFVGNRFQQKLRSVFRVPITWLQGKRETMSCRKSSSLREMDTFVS
Kind of data set: Inhibitory concentration that gave 50 percent displacement of specific binding of [3H]AII (2 nM) to Angiotensin ll receptor. Format: protein assay. Summed up: (§1)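 Rat adrenal cortical microsomes from male Sprague–Dawley rats, resuspended in 50 mM Tris pH 7.2, 5 mM MgCl2, 0.25% BSA. Membranes (0.02–0.03 mg protein) incubated with [3H]AII 2 nM plus varying inhibitor concentrations, 60 min at 25 °C with shaking. Glass-fiber filtration, scintillation counting, duplicates. Nonspecific binding defined with 1 μM unlabeled AII. IC50 taken from linear portion of displacement curve.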

The nature of data set [2]: Dissociation constant (pKa). In kind it is physicochemical.
In data set [3] the target is T1, Angiotensin II receptor. In words: Inhibitory concentration that gave 50 percent displacement of specific binding of [3H]AII (2 nM) to Angiotensin II receptor. Format: protein assay. Summed up:
as §1

One may read the IC50 as the concentration that inhibits the measured activity by half. A high value points to weaker potency in that assay. For orientation: pKa means the negative logarithm of the acid dissociation constant. High values mean a weaker acid or stronger base, low ones a stronger acid or weaker base.

In the case of `CCCCc1nccn1Cc1ccc(NC(=O)c2ccccc2C(=O)O)cc1`, on Angiotensin II receptor [1], the concentration for half-maximal inhibition (IC50) was 0.62 µM. This lies in the sub-micromolar range.
Still for that read-out and setting: the same measure for `O=C(O)c1ccccc1C(=O)Nc1ccc(Cn2cncc2CO)cc1`: above 100 µM; for `COc1ccc(Cc2nccn2Cc2ccc(NC(=O)c3ccccc3C(=O)O)cc2)cc1`: 2.5 µM.
On the same count and under the same terms, under `CC(C)c1nccn1Cc1ccc(NC(=O)c2ccccc2C(=O)O)cc1` stands 12 µM.
Regarding `CCc1nccn1Cc1ccc(NC(=O)c2ccccc2C(=O)O)cc1`, on Angiotensin II receptor [1], the half-maximal inhibitory concentration (IC50) was 8.5 µM.
Molecule `CCCCc1nc(Cl)c(CC(=O)OC)n1Cc1ccc(NC(=O)c2cc(Cl)ccc2NS(=O)(=O)C(F)(F)F)cc1` displayed a pKa in data set [2] of 4.5. Further, at Angiotensin II receptor [3], the IC50 is 5.9 µM.
In data set [2], `CCCCc1nc(Cl)c(CC(=O)OC)n1Cc1ccc(NC(=O)C2CCCCC2NS(=O)(=O)C(F)(F)F)cc1` (stereo in doubt; 50) yielded a pKa of 7.6. Further, the IC50 on Angiotensin II receptor [3] was 3.9 µM.
`CCCc1nccn1Cc1ccc(NC(=O)c2ccccc2C(=O)O)cc1`: the 50% inhibitory concentration (IC50) on Angiotensin II receptor [1] was found to be 3.7 µM.
For `CCCCCc1nccn1Cc1ccc(NC(=O)c2ccccc2C(=O)O)cc1`, the IC50 at Angiotensin II receptor [1] is 0.24 µM.
`O=C(O)c1ccccc1C(=O)Nc1ccc(Cn2ccnc2CC2CCCCC2)cc1` registered an IC50 at Angiotensin II receptor [1] of 2.8 µM. This IC50 lies about 12-fold higher than the previous one.
`O=C(O)c1ccccc1C(=O)Nc1ccc(Cn2ccnc2)cc1` gave an IC50 at Angiotensin II receptor [1] of 100 µM.
Take `O=C(O)c1ccccc1C(=O)Nc1ccc(Cn2ccnc2CCc2ccccc2)cc1`: at Angiotensin II receptor [1], the half-maximal inhibitory concentration (IC50) is 9.4 µM.
Still for that read-out and setting: the same measure for `CCCCCCc1nccn1Cc1ccc(NC(=O)c2ccccc2C(=O)O)cc1`: 0.35 µM; for `Cc1nccn1Cc1ccc(NC(=O)c2ccccc2C(=O)O)cc1`: 100 µM.
